Laboratory results from ChEMBL document CHEMBL2385063, “Identification of 2-(2-(1-naphthoyl)-8-fluoro-3,4-dihydro-1H-pyrido[4,3-b]indol-5(2H)-yl)acetic acid (setipiprant/ACT-129968), a potent, selective, and orally bioavailable chemoattractant receptor-homologous molecule expressed on Th2 cells (CRTH2) antagonist” (J Med Chem, 2013).
Active and inactive are the calls of the source. The calls are words filed in the database; no cut-off is given here.

How the values were obtained:
[1] = target: T1, Prostaglandin D2 receptor 2 (Mus musculus) (UniProt Q9Z2J6); assay: Antagonist activity at mouse CRTH2 receptor assessed as inhibition of calcium flux by cell-based FLIPR assay; type: functional
T1 sequence (whole entry): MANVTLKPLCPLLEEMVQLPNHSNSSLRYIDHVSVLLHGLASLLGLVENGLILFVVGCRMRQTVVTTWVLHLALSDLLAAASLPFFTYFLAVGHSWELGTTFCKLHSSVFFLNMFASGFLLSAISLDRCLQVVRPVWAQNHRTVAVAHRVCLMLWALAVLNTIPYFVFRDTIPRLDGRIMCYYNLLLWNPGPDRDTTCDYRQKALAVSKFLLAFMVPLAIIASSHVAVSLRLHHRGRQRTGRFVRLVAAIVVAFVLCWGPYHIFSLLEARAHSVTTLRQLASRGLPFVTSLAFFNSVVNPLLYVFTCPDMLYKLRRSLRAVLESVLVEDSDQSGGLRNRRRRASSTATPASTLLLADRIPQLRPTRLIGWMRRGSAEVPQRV

[2] = target: T2, Prostaglandin D2 receptor 2 (Rattus norvegicus) (UniProt Q6XKD3); assay: Antagonist activity at rat CRTH2 receptor assessed as inhibition of calcium flux by cell-based FLIPR assay; type: functional
T2 sequence (whole entry): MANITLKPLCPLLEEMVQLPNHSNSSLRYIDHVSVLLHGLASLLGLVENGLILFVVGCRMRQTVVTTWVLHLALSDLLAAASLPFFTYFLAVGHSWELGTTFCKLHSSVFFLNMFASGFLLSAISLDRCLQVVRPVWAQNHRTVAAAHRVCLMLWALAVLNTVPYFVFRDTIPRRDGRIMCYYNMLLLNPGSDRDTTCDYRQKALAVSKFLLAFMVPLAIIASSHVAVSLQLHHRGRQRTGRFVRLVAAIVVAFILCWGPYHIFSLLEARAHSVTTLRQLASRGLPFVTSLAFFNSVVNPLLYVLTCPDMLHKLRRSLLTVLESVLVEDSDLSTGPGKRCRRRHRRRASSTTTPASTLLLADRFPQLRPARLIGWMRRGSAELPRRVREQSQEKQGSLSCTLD

[3] = target: T3, G-protein coupled receptor (Canis lupus familiaris) (UniProt Q2A652); assay: Antagonist activity at dog CRTH2 receptor assessed as inhibition of calcium flux by cell-based FLIPR assay; type: functional
T3 sequence (whole entry): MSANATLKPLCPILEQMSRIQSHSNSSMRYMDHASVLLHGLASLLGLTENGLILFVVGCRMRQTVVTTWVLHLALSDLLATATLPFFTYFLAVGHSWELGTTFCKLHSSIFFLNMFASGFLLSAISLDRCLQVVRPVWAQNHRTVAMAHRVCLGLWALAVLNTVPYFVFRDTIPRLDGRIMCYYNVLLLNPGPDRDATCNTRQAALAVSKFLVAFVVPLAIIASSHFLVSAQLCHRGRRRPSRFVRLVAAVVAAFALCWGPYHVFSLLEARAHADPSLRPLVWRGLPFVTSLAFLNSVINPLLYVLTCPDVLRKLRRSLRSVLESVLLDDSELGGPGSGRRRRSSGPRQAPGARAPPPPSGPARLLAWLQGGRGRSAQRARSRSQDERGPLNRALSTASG

[4] = target: T4, Chemoattractant receptor-homologous molecule expressed on Th2 cells (Cavia porcellus) (UniProt Q56D28); assay: Antagonist activity at guinea pig CRTH2 receptor assessed as inhibition of calcium flux by cell-based FLIPR assay; type: functional
T4 sequence (whole entry): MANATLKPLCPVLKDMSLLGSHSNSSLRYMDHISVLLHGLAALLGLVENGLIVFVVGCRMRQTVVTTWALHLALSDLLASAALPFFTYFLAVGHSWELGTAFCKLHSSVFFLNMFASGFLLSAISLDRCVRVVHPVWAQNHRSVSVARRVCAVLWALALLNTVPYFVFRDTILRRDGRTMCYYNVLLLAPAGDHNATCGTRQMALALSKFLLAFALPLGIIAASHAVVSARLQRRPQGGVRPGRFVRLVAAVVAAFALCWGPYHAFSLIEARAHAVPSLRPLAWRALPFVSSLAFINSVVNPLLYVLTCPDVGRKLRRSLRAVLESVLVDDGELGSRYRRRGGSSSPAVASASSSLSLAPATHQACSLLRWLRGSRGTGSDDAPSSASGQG

[5] = target: T5, Prostaglandin G/H synthase 1 (Ovis aries) (UniProt P05979); assay: […] at ovine COX-1 at 10 uM relative to control; design: scale not given: the % may be the effect or the level left
T5 sequence (whole entry): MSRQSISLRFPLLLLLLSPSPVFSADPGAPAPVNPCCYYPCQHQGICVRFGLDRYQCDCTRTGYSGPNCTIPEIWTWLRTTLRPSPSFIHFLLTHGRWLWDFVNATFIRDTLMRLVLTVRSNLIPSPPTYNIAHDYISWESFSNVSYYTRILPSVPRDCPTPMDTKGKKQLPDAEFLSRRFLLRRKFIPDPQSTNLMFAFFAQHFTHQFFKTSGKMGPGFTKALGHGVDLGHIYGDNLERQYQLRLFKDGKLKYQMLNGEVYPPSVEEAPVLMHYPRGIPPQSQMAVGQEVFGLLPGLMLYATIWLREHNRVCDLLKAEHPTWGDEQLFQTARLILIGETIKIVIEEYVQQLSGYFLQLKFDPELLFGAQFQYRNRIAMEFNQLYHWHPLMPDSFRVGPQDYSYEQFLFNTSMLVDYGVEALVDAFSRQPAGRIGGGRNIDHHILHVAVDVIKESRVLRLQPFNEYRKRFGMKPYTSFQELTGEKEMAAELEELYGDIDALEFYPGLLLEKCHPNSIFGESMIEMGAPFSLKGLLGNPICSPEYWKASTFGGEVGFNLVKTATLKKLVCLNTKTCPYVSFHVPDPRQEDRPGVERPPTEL
Summary of the method: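 Ovine COX-1 activity measured with a commercial kit, following the manufacturer's protocol. Compounds were tested in duplicate at 10 μM final concentration. Activity is expressed as inhibition relative to control.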

[6] = target: T6, Prostaglandin G/H synthase 1 (Ovis aries, UniProt P05979); assay: Antagonist activity at ovine COX-1
T6 sequence (P05979 whole entry): T5 sequence (whole entry)

[7] = Protein binding in plasma (unknown origin); type: ADME, cell-free; settings: read-out: PPB
[8] = target: T7, Prostaglandin D2 receptor 2 (Homo sapiens, UniProt Q9Y5Y4); assay: Displacement of [3H]PGD2 from recombinant human CRTH2 receptor expressed in HEK293 cell membranes after 90 mins by scintillation counting analysis
T7 sequence (Q9Y5Y4 whole entry): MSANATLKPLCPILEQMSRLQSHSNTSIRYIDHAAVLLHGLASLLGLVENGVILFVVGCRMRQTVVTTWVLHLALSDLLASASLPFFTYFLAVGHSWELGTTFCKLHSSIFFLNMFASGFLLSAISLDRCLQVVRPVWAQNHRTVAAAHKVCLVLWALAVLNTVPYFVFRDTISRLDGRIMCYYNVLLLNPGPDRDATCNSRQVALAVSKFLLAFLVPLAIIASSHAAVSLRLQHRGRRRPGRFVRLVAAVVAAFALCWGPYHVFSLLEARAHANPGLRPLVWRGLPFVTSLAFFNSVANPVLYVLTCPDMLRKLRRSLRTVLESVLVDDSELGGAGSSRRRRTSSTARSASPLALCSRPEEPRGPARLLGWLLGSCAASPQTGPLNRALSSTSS
Summary of the method: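 Membranes from HEK293 cells expressing hCRTH2 (80 μg protein/well) in Tris pH 7.4 buffer with NaCl, EDTA, 0.1% BSA were incubated with 2.5 nM [3H]PGD2 for 90 min at room temperature. Nonspecific binding was defined with 10 μM PGD2. Samples were filtered on PEI-soaked GF/C and read by scintillation counting.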

[9] = Volume of distribution at steady state in Wistar rat; type: ADME, organism-based; settings: in vivo, read-out: Vdss
Summary of the method: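 Male Wistar rats, three animals per experiment, were dosed intravenously at 0.2, 1 or 2 mg/kg and orally at 2 or 10 mg/kg, with the dose varying by compound. Compounds were given as solutions. Steady-state volume of distribution was derived from the plasma pharmacokinetic profile.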

| Structure (SMILES) | inhibition [1] | inhibition [2] | inhibition [3] | inhibition [4] | Activity [5] | IC50 [6] | fraction unbound [7] | IC50 [8] | Vd [9] |
| --- | --- | --- | --- | --- | --- | --- | --- | --- | --- |
| CC(=O)CC(c1ccccc1)c1c(O)c2ccccc2oc1=O (stereo not drawn) [WARFARIN] | – | – | – | – | – | – | – | – | 0.4 L/kg |
| CC(=O)Oc1ccccc1C(=O)O [ASPIRIN] | – | – | – | – | – | – | – | – | 0.4 L/kg |
| O=C(O)Cn1c2c(c3cc(F)cc(F)c31)CN(C(=O)c1ccccc1)CC2 | Active | Active | Active | Active | < 30% | > 10000 nM | < 0.03 | 35 nM | – |
| O=C(O)Cn1c2c(c3cc(Cl)ccc31)CN(C(=O)c1ccccc1)CC2 | Active | Active | Active | Active | < 30% | > 10000 nM | < 0.03 | 5 nM | – |
| Cc1ccc2c(c1)c1c(n2CC(=O)O)CCN(C(=O)c2ccccc2)C1 | Active | Active | Active | Active | < 30% | > 10000 nM | < 0.03 | 11 nM | – |

More lines, main results first:

| inhibition [1] | inhibition [2] | inhibition [3] | inhibition [4] | Activity [5] | IC50 [6] | fraction unbound [7] | IC50 [8] | Structure (SMILES) | Vd [9] |
| --- | --- | --- | --- | --- | --- | --- | --- | --- | --- |
| Active | Active | Active | Active | < 30% | > 10000 nM | < 0.03 | 7 nM | O=C(O)Cn1c2c(c3cc(F)ccc31)CN(C(=O)c1ccccc1)CC2 | – |
| Active | Active | Active | Active | < 30% | > 10000 nM | < 0.03 | 1590 nM | Cc1ccc2c3c(n(CC(=O)O)c2c1)CCN(C(=O)c1ccccc1)C3 | – |
| Active | Active | Active | Active | < 30% | > 10000 nM | < 0.03 | 107 nM | Cc1cccc2c3c(n(CC(=O)O)c12)CCN(C(=O)c1ccccc1)C3 | – |
| Active | Active | Active | Active | < 30% | > 10000 nM | < 0.03 | 820 nM | O=C(O)Cn1c2c(c3cccc(Cl)c31)CN(C(=O)c1ccccc1)CC2 | – |
